Compound activity: PubChem BioAssay, The Scripps Research Institute Molecular Screening Center
An excerpt weighted towards active compounds, which were near 0.74% of everything screened.
ARFGAP1 inh = inhibitors of rat ARFGAP1 GAP activity, primary screen, biochemical, fluorescence polarization, GDP tracer; Arfgap1-stimulated ARF1 GTP hydrolysis, GDP FP detection; inhibition, % at 16.5 µM; ADP-ribosylation factor GTPase-activating protein 1 (Rattus norvegicus), Q62848; AID 651572, 2012; 360,000 tested, 0.26% active;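 active = inhibition above a per-plate limit, mean inhibition of low control wells plus 3 SD, cut at about 25% in these data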
Target sequence (Q62848 1-136 limits assumed): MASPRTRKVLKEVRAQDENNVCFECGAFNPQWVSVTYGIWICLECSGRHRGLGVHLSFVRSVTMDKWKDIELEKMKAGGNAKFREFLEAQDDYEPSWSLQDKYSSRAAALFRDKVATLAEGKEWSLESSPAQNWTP
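Material: rat Arfgap1 GAP domain (His6, aa 1-136), purified enzyme. Also added: human ARF1(Δ1-17)-GTP substrate. Compound dosing: 16.5 µM single point, 1.26% DMSO. Timing: enzyme reaction 120 min at 25 °C after 20 min preincubation. Signal: GDP detection by fluorescence polarization. Read-out basis: percent inhibition of GAP-stimulated GDP formation, scaled between DMSO and no-Arfgap1 medians.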
ASAP1 inh = inhibitors of human ASAP1 ArfGAP activity, primary screen, biochemical, fluorescence polarization. ASAP1-stimulated ARF1 GTP hydrolysis, GDP FP detection. inhibition, % at 16.5 µM. 360,000 tested, 0.19% active; in the data active = inhibition above about 25%
DDE Tn6 FP inh = inhibitors of Tn6 peptide binding to fibrin DD(E), primary screen, biochemical, fluorescence polarization, human fibrin, Tn6 probe | Fibrin DD(E) TRITC-Tn6 fluorescence polarization displacement | inhibition, % at 8.3 µM | 370,000 tested, 0.21% active;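 active = inhibition above a per-campaign cutoff: mean of compounds within control limits plus 3 SD, cut at about 15% in these data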
Target sequence (P02675 whole entry, looked up): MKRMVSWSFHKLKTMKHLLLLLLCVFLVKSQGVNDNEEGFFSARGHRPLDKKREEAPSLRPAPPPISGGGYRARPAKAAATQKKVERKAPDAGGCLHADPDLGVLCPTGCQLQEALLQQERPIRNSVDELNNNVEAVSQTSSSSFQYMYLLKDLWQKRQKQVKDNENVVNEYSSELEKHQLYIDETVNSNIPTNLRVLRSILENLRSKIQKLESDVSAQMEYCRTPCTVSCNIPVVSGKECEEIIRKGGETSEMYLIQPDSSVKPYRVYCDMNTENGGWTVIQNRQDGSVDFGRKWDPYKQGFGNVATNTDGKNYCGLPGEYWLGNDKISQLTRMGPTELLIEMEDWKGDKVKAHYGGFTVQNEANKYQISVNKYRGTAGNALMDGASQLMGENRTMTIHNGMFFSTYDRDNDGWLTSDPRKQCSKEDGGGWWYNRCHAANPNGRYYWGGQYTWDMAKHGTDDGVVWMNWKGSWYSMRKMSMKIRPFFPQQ
Tn7 DDE FP = inhibitors of Tn7 peptide binding to fibrin DD(E), primary screen, biochemical, fluorescence polarization, human fibrin, Tn7 probe | Fibrinogen beta chain (Homo sapiens), P02675 | FP displacement of FITC-Tn7 peptide from fibrin DD(E); 0% = median of compound wells per plate | inhibition, % at 8.3 µM | 370,000 tested, 0.13% active;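 active = inhibition above the mean of compounds falling within the control limits plus 3 SD of them, cut at about 14% in these data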
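assay system = human clot-derived fibrin DD(E) complex | quantity = Fibrin-DD(E) at 2 µM final | timing = 10 min preincubation, 3 h with tracer, room temperature | signal = fluorescence polarization | measure = percent inhibition | benchmarks = high control wells with 10 µM unlabelled Aha-Tn7 peptide (full inhibition) | replicates = singlicate testing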
Tn7 DDE conf = inhibitors of Tn7 peptide binding to fibrin DD(E), confirmation, biochemical, fluorescence polarization, human fibrin, Tn7 probe | shares compounds with Tn7 DDE FP | FP displacement of TRITC-Tn7 peptide from DD(E); 0% set at plate's compound-well median | inhibition, % at 8.3 µM | 460 tested, 5% active | AID 720628, 2013;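 active = inhibition above the campaign cutoff, the mean of compounds within control limits plus 3 SD, cut at about 14% in these data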;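 also: displacers lower polarization since freed probe rises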
Tn7 DDE ctr = counter-screen hit for Tn7 peptide-fibrin DD(E) binding disruption; shares compounds with Tn7 DDE FP; TRITC-Tn7 probe displacement, fluorescence polarization; inhibition, % at 8.3 µM; 460 tested, 3% active; AID 720633;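 active = inhibition above the cutoff, the mean of compounds lying between the control bounds plus 3 SD of those compounds, cut at about 17% in these data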
Of the large screens only hits and unclear results are named; the others gave an inactive call (follow-up assays come after a bar, where shown).

COc1ccc2cc3c(N)nn(C(=O)c4ccccc4[N+](=O)[O-])c3nc2c1	none
O=C(Cc1ccccc1)NNC1=NS(=O)(=O)c2ccccc21	Tn7 DDE FP 14 | Tn7 DDE conf inactive | Tn7 DDE ctr inactive
Cc1cccc(NC(=O)CCS(=O)(=O)c2ccccc2)n1	Tn7 DDE FP 14.2 | Tn7 DDE conf inactive | Tn7 DDE ctr inactive
COc1ccccc1NC(=O)CSc1nnc(COc2ccccc2OC)n1C	Tn7 DDE FP 14.2 | Tn7 DDE conf inactive | Tn7 DDE ctr inactive
COc1ccc(/C=C/C(=O)Nc2cc(S(=O)(=O)N3CCCCC3)ccc2N2CCCCC2)cc1OC	none
COc1cccc(CNS(=O)(=O)c2ccccc2Br)c1	none
Cc1cc(C)n(-c2ccc(C(=O)O)cc2)n1	Tn7 DDE FP 13.9 | Tn7 DDE conf inactive | Tn7 DDE ctr inactive
COc1ccccc1NC(=O)N(C)C[C@H]1OCc2cn(nn2)CCCC(=O)N([C@H](C)CO)C[C@@H]1C	none
COc1ccc(NC(=O)COC(=O)CC2Sc3ccccc3NC2=O)cc1 (centres undefined)	Tn7 DDE FP 14.8 | Tn7 DDE conf inactive | Tn7 DDE ctr inactive
O=C(O)c1ccc(NC2=C(N3CCOCC3)C(=O)c3ccccc3C2=O)cc1	none
CC(C)(C)S(=O)N1C[C@H]2CC(=O)C=C2[C@@H]1CCO (some centres undefined)	none
O=C1C=C(NNC(=O)c2cccnc2)CC(c2ccco2)C1 (centres undefined)	Tn7 DDE FP 16.1 | Tn7 DDE conf inactive | Tn7 DDE ctr inactive
COc1cc(C)c(S(=O)(=O)NCc2ccc3c(c2)OCO3)cc1C	none
CCc1nc2ccc(C(=O)NCCc3ccccc3OC)cc2nc1CC	Tn7 DDE FP 13.9 | Tn7 DDE conf inactive | Tn7 DDE ctr inactive
CCOC(=O)C1(Cc2ccc(Cl)cc2)CCN(Cc2ccon2)CC1	none
O=C(CC(c1ccccc1)c1ccccc1)NCc1cccnc1	none
COC(=O)c1ccc(Cn2c(C)c(C(=O)NCc3ccc(C#N)cc3)sc2=O)o1	Tn7 DDE FP 14 | Tn7 DDE conf inactive | Tn7 DDE ctr inactive
c1ccc(-c2c[nH]c3cccc(C4CCCCC4)c23)cc1	none (no result: ARFGAP1 inh, ASAP1 inh)
CCO/C=C1\SC(=S)N(c2ccc(Cl)cc2)C1=O	none
COc1ccc(/C=N/NC(=O)CCCOc2ccc(Cl)cc2Cl)cc1[N+](=O)[O-]	none
CCOc1ccc(NC(=O)Nc2ccc3nsnc3c2)cc1	none
Oc1cccc(Nc2ccccc2)c1	Tn7 DDE FP 14.2 | Tn7 DDE conf inactive | Tn7 DDE ctr inactive
Cc1cc2c(cc1C)C(c1cccc([N+](=O)[O-])c1)CC(=O)N2 (centres undefined)	Tn7 DDE FP 14.3 | Tn7 DDE conf inactive | Tn7 DDE ctr inactive
C=CCOc1ccc(/C=C/C(=O)N2CCCN(S(=O)(=O)c3c(C)noc3C)CC2)cc1	Tn7 DDE FP 14.6 | Tn7 DDE conf inactive | Tn7 DDE ctr inactive
Cn1c(=O)c(NC2CCCCC2)c2c3c(cccc31)C(=O)c1ccccc1-2	Tn7 DDE FP 19.0 | Tn7 DDE conf inactive | Tn7 DDE ctr inactive
CC(=O)C1=C(C)N(Cc2ccc(Cl)cc2)C(=S)NC1c1cccc(Br)c1 (centres undefined)	none
C[C@@H]1CN([C@@H](C)CO)C(=O)CCCn2nncc2CO[C@H]1CN(C)CC1CC1	none
CN1CCN(C(=O)OCCOCCOC(=O)N2CCN(C)CC2)CC1	Tn7 DDE FP 13.9 | Tn7 DDE conf inactive | Tn7 DDE ctr inactive
CN1c2ccsc2/C(=N/NC(=O)c2c(F)cccc2F)CS1(=O)=O	none
O=C(Nc1ccccc1)N1CCN(Cc2ccc3c(c2)OCO3)CC1	none
CCOc1ccc(C(C)=O)cc1CSc1nnc(-c2ccoc2C)n1N	Tn7 DDE FP 16 | Tn7 DDE conf inactive | Tn7 DDE ctr inactive
CCOC(=O)C1=C(CSc2nc(-c3ccccc3)ccc2C#N)OC(N)=C(C#N)C1c1cccnc1 (centres undefined)	none
C[C@H]1CN([C@@H](C)CO)C(=O)c2c(c3ccccc3n2C)-c2ccccc2CO[C@H]1CN(C)C(=O)Nc1cccc(F)c1	none
Cc1ccc(C2CC(=O)Nc3cc4c(cc32)OCO4)o1 (centres undefined)	Tn7 DDE FP 15.4 | Tn7 DDE conf inactive | Tn7 DDE ctr inactive
CCc1ccc(CNC(=O)c2cc3c(C)nc4ccccc4c3o2)cc1	Tn7 DDE FP 13.8 | Tn7 DDE conf inactive | Tn7 DDE ctr inactive
CCn1c(CNC(=O)c2cccs2)nnc1SCC(=O)Nc1cc(Cl)ccc1C	none
CCCCS(=O)(=O)N1CCCc2nc(CC)c(CC)cc21	none
COc1cccc(OC)c1C(=O)Nc1sc2c(c1C#N)CCC2	Tn7 DDE FP 13.8 | Tn7 DDE conf inactive | Tn7 DDE ctr inactive
C=CCn1c(=O)[nH]c2nc3cc(N=CN(C)C)c(C)cc3nc2c1=O	Tn7 DDE FP 23.4 | Tn7 DDE conf inactive | Tn7 DDE ctr inactive
O=C(OCc1cn([C@H]2CN(C(=O)C3CCCCC3)[C@@H](c3ccccc3)C[C@@H]2O)nn1)c1ccccc1	Tn7 DDE FP 14.9 | Tn7 DDE conf inactive | Tn7 DDE ctr inactive
Cc1cc(C)cc(NC(=O)N2CCN(Cc3ccc4c(c3)OCO4)CC2)c1	Tn7 DDE FP 14.0 | Tn7 DDE conf inactive | Tn7 DDE ctr inactive
C#CCN1CC(COc2ccccc2)Oc2cccc(Oc3ccc(SC)c(C)c3)c2S1(=O)=O (centres undefined)	none
CCOC(=O)Cn1nc(-c2ccc(F)cc2)oc1=O	Tn7 DDE FP 14.3 | Tn7 DDE conf inactive | Tn7 DDE ctr inactive
CC(CCc1ccco1)NC(=O)Cn1ncc2c(=O)oc3ccccc3c21 (centres undefined)	Tn7 DDE FP 15.0 | Tn7 DDE conf inactive | Tn7 DDE ctr inactive
C[C@H]1[C@@H]2C[C@@]3(O[C@H](c4ccccn4)N=C3C[C@@H]1c1ccccc1)N(Cc1ccncc1)C2=O	none
Cc1ccc(Cn2ccsc2=NC(=O)CCl)cc1	none
Nc1[nH]c(C(=O)c2ccc(Br)cc2)c(-c2ccc3ccccc3c2)c1C(=O)NCCc1c[nH]c2ccccc12	none
COC(=O)C1=C(C)N(C)C(=NCC2CC2)NC1c1ccccc1C(F)(F)F (centres undefined)	none
CCOC(=O)[C@@]12CCC3=C1N(CCC3)C(=O)[C@H](CC(=O)NCc1ccccc1)C2	none (no result: ARFGAP1 inh, ASAP1 inh)
CC(C)C[C@H]1CNC(=O)C(=O)N1C[C@@H]1CCCN1C[C@H](Cc1ccccc1)N1C[C@H](CC(C)C)N(CC2CCCCC2)C(=O)C1=O	none
CN1/C(=C/C2CC(=O)N(c3cccc4ccccc34)C2=O)C(C)(C)c2ccccc21 (centres undefined)	none
CCOC(=O)C1(Cc2cccc(F)c2)CCN(Cc2ccon2)CC1	Tn7 DDE FP 14.3 | Tn7 DDE conf inactive | Tn7 DDE ctr inactive
Cc1ccc(S(=O)(=O)NCC(=O)N2CCN(c3ccccn3)CC2)s1	none (no result: ARFGAP1 inh, ASAP1 inh)
